Laboratory results from ChEMBL document CHEMBL1145431, “Improved anti-osteoporosis potency and reduced endometrial membrane hyperplasia during hormone replacement therapy with estrogen-RGD peptide conjugates” (2007).
Where a SMILES comes first, the peptide text is derived from it. The star is where a group is joined. X1 = C[C@]12CC[C@@H]3c4ccc(OCC(=O)*)cc4CC[C@H]3[C@@H]1CCC2O

Tests used:
Mus musculus [1] = test: Effect on serum phosphorous level in mouse at […] mmol/kg, ip; format: functional
In short: (§1)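 OVX Kuiming mice dosed i.p. daily for 4 weeks in 0.5% CMC. Blood taken retro-orbitally on the day after the last dose, stood 30 min, spun at 3000 g for 20 min, serum stored at -20 °C. Calcium by o-methylphenolphthalein complexone, phosphorus by molybdenum blue, ALP by activity with disodium phenylphosphate substrate.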

Mus musculus [2] = test: Effect on serum phosphorus level in ovariectomized mouse at 0.1103 mmol/kg, ip once daily for 4 weeks; format: functional; in short: as §1
Mus musculus [3] = test: Effect on calcium level in mouse femur at 0.011 mmol/kg, ip; format: functional
In short: (§2)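 Dose-response in OVX Kuiming mice, i.p. daily for 4 weeks in 0.5% CMC at 11.03, 55.15 or 110.3 × 10-3 mmol/kg. Left femur: length, then defatting, drying at 120 °C for 6 h (dry weight), ashing at 800 °C for 8 h. Ash/dry ratio gives mineral content. Ash Ca and P measured colorimetrically. Liver, lung and spleen weighed directly. n = 12, ANOVA.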

Mus musculus [4] = test: Effect on femur length in recipient mouse at 0.055 mmol/kg, ip; format: functional; in short: as §2
Mus musculus [5] = test: Effect on dry weight of femurs in ovariectomized mouse at 0.1103 mmol/kg, ip once daily for 4 weeks; format: functional, Femur
In short: (§3)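 Female Kuiming mice (7 weeks, 30.7 ± 3.1 g) ovariectomized, sham group abdominorotomy. From day 5, i.p. once daily for 4 weeks at 110.3 × 10-3 mmol/kg in 0.5% CMC. Left femur cleaned, length measured, defatted in chloroform-methanol (2:1, 2 × 3 h), dried 120 °C 6 h for dry weight, ashed 800 °C 8 h. Mineral content = ash/dry weight. Ash dissolved in 6 N HCl and diluted. Ca by o-methylphenolphthalein complexone, P by molybdenum blue. Lungs and livers weighed directly.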

Mus musculus [6] = test: Effect on femur length in recipient mouse at 0.011 mmol/kg, ip; format: functional; in short: as §2
Mus musculus [7] = test: Effect on lenght of femur in mouse at 0.110 mmol/kg, po; format: functional
In short: (§4)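 Female Kuiming mice (7 weeks old, 30.7 ± 3.1 g) under abdominal OVX, sham group abdominorotomy only. From day 5 after surgery, dosed orally once daily for 4 weeks at 110.3 × 10-3 mmol/kg in 0.5% CMC (0.2 mL), vehicle group CMC alone. Blood drawn retro-orbitally, then left femur and organs removed under pentobarbital (40.0 mg/kg, i.p.).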

Mus musculus [8] = test: Effect on liver weight in mouse at 0.1103 mmol/kg, po; format: functional; in short: as §4
Mus musculus [9] = test: Effect on serum calcium level in mouse at 0.055 mmol/kg, ip; format: functional
In short: (§5)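 Dose-response in OVX Kuiming mice, i.p. daily for 4 weeks in 0.5% CMC at 11.03, 55.15 or 110.3 × 10-3 mmol/kg. Serum from retro-orbital blood (3000 g, 20 min). Calcium by o-methylphenolphthalein complexone, phosphorus by molybdenum blue, ALP by activity on disodium phenylphosphate. n = 12, ANOVA.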

Mus musculus [10] = test: Effect on liver weight in mouse at 0.055 mmol/kg, ip; format: functional; in short: as §2
Mus musculus [11] = test: Effect on mineral content in ovariectomized mouse at 0.1103 mmol/kg, ip once daily for 4 weeks; format: functional; in short: as §3
Mus musculus [12] = test: Effect on femur length in ovariectomized mouse at 0.1103 mmol/kg, ip once daily for 4 weeks; format: functional; in short: as §3
Mus musculus [13] = test: Effect on serum phosphorous level in mouse at 0.055 mmol/kg, ip; format: functional; in short: as §5
Mus musculus [14] = test: Effect on spleen weight in mouse at 0.011 mmol/kg, ip; format: functional; in short: as §2
Mus musculus [15] = test: Effect on serum ALP level in mouse at 0.055 mmol/kg, ip; format: functional; in short: as §5
Mus musculus [16] = test: Effect on femur ash weight in recipient mouse at 0.011 mmol/kg, ip; format: functional; in short: as §2
Mus musculus [17] = test: Effect on serum phosphorous level in mouse at 0.011 mmol/kg, ip; format: functional; settings: in the assay text read “0.11 mmol/kg” for “0.011 mmol/kg”; in short: as §5
Mus musculus [18] = test: Effect on liver weight in ovariectomized mouse at 0.110 mmol/kg, ip once daily for 4 weeks; format: functional; in short: as §3
Mus musculus [19] = test: Effect on dry weight of femurs in recipient mouse at 0.055 mmol/kg, ip; format: functional, Femur; in short: as §2
Mus musculus [20] = test: Effect on lung weight in mouse at 0.011 mmol/kg, ip; format: functional; in short: as §2
Mus musculus [21] = test: Effect on dry weight of femur in recipient mouse at 0.011 mmol/kg, ip; format: functional; in short: as §2
Mus musculus [22] = test: Effect on lung weight in mouse at 0.055 mmol/kg, ip; format: functional; in short: as §2
Mus musculus [23] = test: Effect on serum ALP level in mouse at 0.1103 mmol/kg, ip; format: functional; in short: as §1
Mus musculus [24] = test: Effect on serum ALP level in mouse at 0.1103 mmol/kg, po; format: functional
In short: (§6)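 Oral OVX Kuiming mouse model, dosed daily for 4 weeks at 110.3 × 10-3 mmol/kg in 0.5% CMC. Retro-orbital blood stood 30 min at room temperature and was spun at 3000 g for 20 min. Serum kept at -20 °C. Calcium read by o-methylphenolphthalein complexone, phosphorus by molybdenum blue, ALP by activity on disodium phenylphosphate substrate.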

Mus musculus [25] = test: Effect on calcium level in ovariectomized mouse at 0.1103 mmol/kg, ip once daily for 4 weeks; format: functional; in short: as §3
Mus musculus [26] = test: Effect on uterus weight in ovariectomized mouse at 0.1103 mmol/kg, ip once daily for 4 weeks; format: functional
In short: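 Female Kuiming mice (7 weeks old, 30.7 ± 3.1 g), abdominal OVX under pentobarbital (40.0 mg/kg i.p.). From day 5 after surgery, i.p. injection once daily for 4 weeks, compound in aqueous 0.5% CMC prepared just before use. The day after the last dose, mice were anesthetized and killed, and lungs, livers, spleens and uteri were removed and weighed directly. n = 12, ANOVA, p < 0.05.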

Mus musculus [27] = test: Effect on mineral level in mouse femur at 0.011 mmol/kg, ip; format: functional; settings: in the assay text read “0.11 mmol/kg” for “0.011 mmol/kg”; in short: as §2
Mus musculus [28] = test: Effect on dry weight of femurs in mouse at 0.1103 mmol/kg, po; format: functional, Femur; in short: as §4
Mus musculus [29] = test: Effect on lung weight in mouse at 0.1103 mmol/kg, po; format: functional; in short: as §4
Mus musculus [30] = test: Increase in body weight in ovariectomized mouse at 0.1103 mmol/kg, ip once daily for 4 weeks; format: functional
In short: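 Female Kuiming mice (30.7 ± 3.1 g) underwent abdominal OVX; the sham group had abdominorotomy only. From day 5 after surgery, i.p. dosing once daily for 4 weeks at 110.3 × 10-3 mmol/kg in aqueous 0.5% CMC. Body weight was recorded on the day of the last administration.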

Mus musculus [31] = test: Effect on femur ash weight in mouse at 0.1103 mmol/kg, po; format: functional; in short: as §4
Mus musculus [32] = test: Effect on calcium level in mouse at 0.1103 mmol/kg, po; format: functional; in short: as §4
Mus musculus [33] = test: Effect on lung weight in ovariectomized mouse at 0.1103 mmol/kg, ip once daily for 4 weeks; format: functional; in short: as §3
Mus musculus [34] = test: Effect on serum calcium level in mouse at 0.1103 mmol/kg, po; format: functional; in short: as §6
Mus musculus [35] = test: Effect on serum ALP level in mouse at 0.011 mmol/kg, ip; format: functional; in short: as §5
Mus musculus [36] = test: Effect on spleen weight in mouse at 0.1103 mmol/kg, po; format: functional; in short: as §4
Mus musculus [37] = test: Effect on serum calcium level in mouse at 0.1103 mmol/kg, ip; format: functional; in short: as §1

Structure (SMILES)	Activity (Mus musculus [1])	Activity (Mus musculus [2])	Activity (Mus musculus [3])	Activity (Mus musculus [4])	Activity (Mus musculus [5])	Activity (Mus musculus [6])	Activity (Mus musculus [7])	Activity (Mus musculus [8])	Activity (Mus musculus [9])	Activity (Mus musculus [10])	Ratio (Mus musculus [11])	Activity (Mus musculus [12])	Activity (Mus musculus [13])	Activity (Mus musculus [14])	Activity (Mus musculus [15])	Activity (Mus musculus [16])	Activity (Mus musculus [17])	Activity (Mus musculus [18])	Activity (Mus musculus [19])	Activity (Mus musculus [20])	other results
C[C@]12CC[C@@H]3c4ccc(OCC(=O)N[C@@H](CCCNC(=N)N)C(=O)NCC(=O)N[C@@H](CC(=O)O)C(=O)N[C@@H](CO)C(=O)O)cc4CC[C@H]3[C@@H]1CCC2O (some centres undefined) (X1-RGDS-OH)	1.599 mmol/L	1.599 mmol/L	41.5%	1.622 cm	63.4 mg	1.642 cm	1.635 cm	1.329 g	2.047 mmol/L	1.397 g	0.582	1.642 cm	1.607 mmol/L	125 mg	33.616 U/L	18.1 mg	1.599 mmol/L	1.377 g	56.3 mg	181 mg	Activity (Mus musculus [21]): 48.8 mg; Activity (Mus musculus [22]): 167 mg; Activity (Mus musculus [23]): 31.4 U/L; Activity (Mus musculus [24]): 35.211 U/L; Activity (Mus musculus [25]): 54.885%; Activity (Mus musculus [26]): 42.5 mg; Ratio (Mus musculus [27]): 0.582; Activity (Mus musculus [28]): 68.6 mg; Activity (Mus musculus [29]): 166 mg; Activity (Mus musculus [30]): 35.2 g; Activity (Mus musculus [31]): 30.4 mg; Activity (Mus musculus [32]): 51.988%; Activity (Mus musculus [33]): 173 mg; Activity (Mus musculus [34]): 2.03 mmol/L; Activity (Mus musculus [35]): 40.3 U/L; Activity (Mus musculus [36]): 138 mg; Activity (Mus musculus [37]): 2.014 mmol/L
C[C@]12CC[C@@H]3c4ccc(OCC(=O)N[C@@H](CCCNC(=N)N)C(=O)NCC(=O)N[C@@H](CC(=O)O)C(=O)N[C@@H](Cc5ccccc5)C(=O)O)cc4CC[C@H]3[C@@H]1CCC2O (some centres undefined) (X1-RGDF-OH)	1.605 mmol/L	1.605 mmol/L	42.9%	1.624 cm	64.2 mg	1.623 cm	1.626 cm	1.339 g	2.04 mmol/L	1.407 g	0.585	1.635 cm	1.602 mmol/L	145 mg	33.746 U/L	20.8 mg	1.605 mmol/L	1.395 g	53.9 mg	174 mg	Activity (Mus musculus [21]): 46.9 mg; Activity (Mus musculus [22]): 155 mg; Activity (Mus musculus [23]): 31.5 U/L; Activity (Mus musculus [24]): 33.7 U/L; Activity (Mus musculus [25]): 56.69%; Activity (Mus musculus [26]): 55.4 mg; Ratio (Mus musculus [27]): 0.585; Activity (Mus musculus [28]): 63.1 mg; Activity (Mus musculus [29]): 165 mg; Activity (Mus musculus [30]): 33.1 g; Activity (Mus musculus [31]): 28.7 mg; Activity (Mus musculus [32]): 53.001%; Activity (Mus musculus [33]): 169 mg; Activity (Mus musculus [34]): 2.04 mmol/L; Activity (Mus musculus [35]): 38.6 U/L; Activity (Mus musculus [36]): 135 mg; Activity (Mus musculus [37]): 2.015 mmol/L
